Data reported in article PMC7058367 (Biochemical pharmacology, 2018).
Like-named read-outs stand apart in the source and are kept apart here.

How the values were obtained:
GluN1/GluN2C receptors = GluN1/GluN2C receptors (Rattus norvegicus, UniProt P35439+Q00961); format: cell-based; conditions: 5 mM EGTA injected vs controls (Fig. 6C, G)
Method in brief: (§1)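 Oocytes expressed wild-type GluN1a/GluN2 receptors from 15-30 ng RNA (1:3 molar) and were held in ND-96 at 17 °C for 1-5 days. For Ca2+ chelation, 5 mM EGTA (50 nL) was injected 1-2 h before recording, with uninjected and water-injected oocytes as controls. TEVC was run at -60 mV in 116 mM NaCl, 2 mM KCl, 0.3 mM BaCl2, 5 mM HEPES (pH 7.4). […] Values are mean ± s.e.m.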

[1] = target: GluN1/GluN2D^ΔCTD receptors (Rattus norvegicus, UniProt P35439+Q62645); format: cell-based; conditions: 50 µM compound; 10 µM L-glutamate/10 µM glycine (Fig. 1C)
[2] = system: GluN1/GluN2D^ΔCTD receptors; format: cell-based, rat; conditions: 50 µM compound; compared to wildtype
[3] = target: GluN1/GluN2B^ΔCTD receptors (Rattus norvegicus, UniProt P35439+Q00960); format: cell-based; conditions: 50 µM compound; 10 µM L-glutamate/10 µM glycine (Fig. 1C)
[4] = target: GluN1^ΔCTD/GluN2A receptors (Rattus norvegicus, UniProt P35439+Q00959); format: cell-based; conditions: 50 µM compound; 10 µM L-glutamate/10 µM glycine (Fig. 1D)
Method in brief: (§2)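 Xenopus laevis oocytes were injected with GluN1a:GluN2 RNA at a 1:3 molar ratio (15-30 ng total; 10-20-fold more for CTD-deleted subunits) and kept in ND-96 at 17 °C for 1-5 days. TEVC was run at -60 mV in 116 mM NaCl, 2 mM KCl, 0.3 mM BaCl2, 5 mM HEPES, pH 7.4. […] Full-length controls came from the same batch and day; mean ± s.e.m.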

[5] = system: GluN1 CTD in neurons expressing GluN1-GFP, GluN2A and GluN1-mCherry; experiment: CTD-FRET; format: cell-based, rat; conditions: 75 µM compound, absence of agonists, imaged 10 min after application (Fig. 8)
Method in brief: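 Rat primary hippocampal neurons were transfected at DIV 7-10 with ~2 µg total DNA (GluN1-GFP, GluN2A, GluN1-mCherry) by lipofection and imaged at 16-18 DIV in 0.87x HBSS, 5 mM HEPES, 1 mM glucose, 2.5 mM MgCl2, 0.5 mM CaCl2. Baseline and 10 min post-compound two-photon FLIM images were taken, each neuron imaged twice, compounds interleaved. Lifetimes were fit single-exponential and analysed blind; two preparations pooled.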

[6] = target: GluN1^ΔCTD/GluN2B receptors (Rattus norvegicus, UniProt P35439+Q00960); format: cell-based; conditions: 50 µM compound; 10 µM L-glutamate/10 µM glycine (Fig. 1D)
Method in brief: as §2

GluN1/GluN2D receptors = GluN1/GluN2D receptors (Rattus norvegicus, UniProt P35439+Q62645); format: cell-based; conditions: 5 mM EGTA injected vs controls (Fig. 6D, H)
Method in brief: as §1

[7] = target: GluN1/GluN2A^ΔCTD receptors (Rattus norvegicus, UniProt P35439+Q00959); format: cell-based
Method in brief: as §2

GluN1/GluN2B receptors = GluN1/GluN2B receptors (Rattus norvegicus, UniProt P35439+Q00960); format: cell-based
GluN1/GluN2A receptors = GluN1/GluN2A receptors (Rattus norvegicus, UniProt P35439+Q00959); format: cell-based
Method in brief: as §2

[8] = target: GluN1^ΔCTD/GluN2D receptors (Rattus norvegicus, UniProt P35439+Q62645); format: cell-based; conditions: 50 µM compound; 10 µM L-glutamate/10 µM glycine (Fig. 1D)
Method in brief: (§3)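 Xenopus laevis oocytes were injected with GluN1a and GluN2 RNA at a 1:3 molar ratio. The CTD was removed by a stop codon at GluN1 838K or GluN2C 855K, and 10-20-fold more RNA than wild type was injected. Oocytes were kept in ND-96 at 17 °C for 1-5 days. TEVC was run at -60 mV in Ba2+ buffer (pH 7.4). […] Full-length receptors were run alternately on the same day and oocyte batch. Values are mean ± s.e.m.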

[9] = target: GluN1/GluN2C^ΔCTD receptors (Rattus norvegicus, UniProt P35439+Q00961); experiment: Two-electrode voltage clamp of GluN2C CTD-deleted receptors; format: cell-based; conditions: 50 µM compound; 10 µM L-glutamate/10 µM glycine (Fig. 1B,C)
Method in brief: as §3

[10] = target: GluN1^ΔCTD/GluN2C receptors (Rattus norvegicus, UniProt P35439+Q00961); format: cell-based; conditions: 50 µM compound; 10 µM L-glutamate/10 µM glycine (Fig. 1D)
Method in brief: as §2

[11] = 2 µM PMA for 10 minutes, 50 µM UBP684, 100 µM PS (Fig. 7E, F)
[12] = 10 µM FSK and 1 mM IBMX for 10 minutes, 50 µM UBP684, 100 µM PS (Fig. 7B, C)
[13] = 50 µM compound, control media for U73122 experiment (Fig. 6I)

Sequence of GluN1/GluN2D receptors (Q62645 28-1323, other chains not shown): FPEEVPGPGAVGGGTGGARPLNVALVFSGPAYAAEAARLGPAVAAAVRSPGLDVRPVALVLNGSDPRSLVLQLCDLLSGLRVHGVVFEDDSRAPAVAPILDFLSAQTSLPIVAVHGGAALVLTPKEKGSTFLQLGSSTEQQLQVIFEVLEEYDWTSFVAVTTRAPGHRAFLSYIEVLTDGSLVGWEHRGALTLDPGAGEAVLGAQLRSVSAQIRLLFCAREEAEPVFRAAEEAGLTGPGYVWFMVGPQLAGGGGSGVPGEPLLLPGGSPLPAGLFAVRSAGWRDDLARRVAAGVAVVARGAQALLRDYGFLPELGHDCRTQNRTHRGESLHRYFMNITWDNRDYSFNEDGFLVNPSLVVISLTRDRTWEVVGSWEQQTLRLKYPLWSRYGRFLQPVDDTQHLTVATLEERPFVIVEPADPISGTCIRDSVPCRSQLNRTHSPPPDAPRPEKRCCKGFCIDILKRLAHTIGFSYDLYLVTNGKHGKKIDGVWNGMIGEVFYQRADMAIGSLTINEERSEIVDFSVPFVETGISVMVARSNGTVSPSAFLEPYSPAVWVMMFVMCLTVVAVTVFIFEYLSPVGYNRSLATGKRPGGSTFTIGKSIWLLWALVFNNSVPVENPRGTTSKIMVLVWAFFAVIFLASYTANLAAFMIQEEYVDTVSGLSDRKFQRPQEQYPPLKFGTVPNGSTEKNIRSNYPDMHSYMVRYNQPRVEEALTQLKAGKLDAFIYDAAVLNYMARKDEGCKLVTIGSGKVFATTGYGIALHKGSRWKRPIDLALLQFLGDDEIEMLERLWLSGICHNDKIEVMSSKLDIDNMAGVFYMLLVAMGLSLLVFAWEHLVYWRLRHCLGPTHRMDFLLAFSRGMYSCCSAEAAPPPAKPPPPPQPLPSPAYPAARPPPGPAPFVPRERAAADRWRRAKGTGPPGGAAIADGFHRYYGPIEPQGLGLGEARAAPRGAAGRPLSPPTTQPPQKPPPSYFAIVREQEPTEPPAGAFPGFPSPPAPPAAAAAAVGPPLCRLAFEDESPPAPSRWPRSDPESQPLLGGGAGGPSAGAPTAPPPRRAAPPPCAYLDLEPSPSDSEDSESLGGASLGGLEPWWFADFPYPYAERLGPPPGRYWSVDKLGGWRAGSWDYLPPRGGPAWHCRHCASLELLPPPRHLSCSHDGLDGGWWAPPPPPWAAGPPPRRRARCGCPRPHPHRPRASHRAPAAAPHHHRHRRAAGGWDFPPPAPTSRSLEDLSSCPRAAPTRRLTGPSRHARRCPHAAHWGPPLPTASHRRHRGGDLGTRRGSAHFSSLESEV
Sequence of GluN1^ΔCTD/GluN2D receptors (Q62645 28-1323, stated change not applied, other chains not shown): as the sequence (Q62645 28-1323, other chains not shown) above
Sequence of GluN1/GluN2C^ΔCTD receptors (Q00961 20-842, stated change not applied, other chains not shown): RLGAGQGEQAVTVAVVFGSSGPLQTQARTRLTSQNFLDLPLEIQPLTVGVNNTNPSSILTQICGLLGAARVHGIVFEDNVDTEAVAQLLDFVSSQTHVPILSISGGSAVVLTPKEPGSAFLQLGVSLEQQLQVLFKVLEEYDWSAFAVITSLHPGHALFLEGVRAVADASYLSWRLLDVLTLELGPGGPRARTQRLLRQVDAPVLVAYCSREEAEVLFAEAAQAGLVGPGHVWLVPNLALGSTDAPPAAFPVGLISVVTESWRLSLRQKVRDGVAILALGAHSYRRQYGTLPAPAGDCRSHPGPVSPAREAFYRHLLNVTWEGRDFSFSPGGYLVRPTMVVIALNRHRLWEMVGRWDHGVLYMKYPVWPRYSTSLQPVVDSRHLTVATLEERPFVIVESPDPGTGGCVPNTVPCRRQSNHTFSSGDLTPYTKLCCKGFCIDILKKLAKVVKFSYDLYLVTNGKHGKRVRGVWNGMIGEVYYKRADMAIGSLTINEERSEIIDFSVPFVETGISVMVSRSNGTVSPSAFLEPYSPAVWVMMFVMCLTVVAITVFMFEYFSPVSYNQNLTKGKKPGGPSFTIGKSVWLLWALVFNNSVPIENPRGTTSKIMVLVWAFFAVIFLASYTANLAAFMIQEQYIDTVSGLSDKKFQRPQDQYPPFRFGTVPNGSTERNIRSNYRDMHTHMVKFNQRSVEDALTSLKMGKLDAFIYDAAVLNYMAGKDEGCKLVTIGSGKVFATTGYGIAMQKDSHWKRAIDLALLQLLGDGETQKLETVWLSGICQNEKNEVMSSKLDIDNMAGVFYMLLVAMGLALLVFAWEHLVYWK
Sequence of GluN1/GluN2D^ΔCTD receptors (Rattus norvegicus, UniProt P35439+Q62645) (Q62645 28-869 limits assumed, stated change not applied, other chains not shown): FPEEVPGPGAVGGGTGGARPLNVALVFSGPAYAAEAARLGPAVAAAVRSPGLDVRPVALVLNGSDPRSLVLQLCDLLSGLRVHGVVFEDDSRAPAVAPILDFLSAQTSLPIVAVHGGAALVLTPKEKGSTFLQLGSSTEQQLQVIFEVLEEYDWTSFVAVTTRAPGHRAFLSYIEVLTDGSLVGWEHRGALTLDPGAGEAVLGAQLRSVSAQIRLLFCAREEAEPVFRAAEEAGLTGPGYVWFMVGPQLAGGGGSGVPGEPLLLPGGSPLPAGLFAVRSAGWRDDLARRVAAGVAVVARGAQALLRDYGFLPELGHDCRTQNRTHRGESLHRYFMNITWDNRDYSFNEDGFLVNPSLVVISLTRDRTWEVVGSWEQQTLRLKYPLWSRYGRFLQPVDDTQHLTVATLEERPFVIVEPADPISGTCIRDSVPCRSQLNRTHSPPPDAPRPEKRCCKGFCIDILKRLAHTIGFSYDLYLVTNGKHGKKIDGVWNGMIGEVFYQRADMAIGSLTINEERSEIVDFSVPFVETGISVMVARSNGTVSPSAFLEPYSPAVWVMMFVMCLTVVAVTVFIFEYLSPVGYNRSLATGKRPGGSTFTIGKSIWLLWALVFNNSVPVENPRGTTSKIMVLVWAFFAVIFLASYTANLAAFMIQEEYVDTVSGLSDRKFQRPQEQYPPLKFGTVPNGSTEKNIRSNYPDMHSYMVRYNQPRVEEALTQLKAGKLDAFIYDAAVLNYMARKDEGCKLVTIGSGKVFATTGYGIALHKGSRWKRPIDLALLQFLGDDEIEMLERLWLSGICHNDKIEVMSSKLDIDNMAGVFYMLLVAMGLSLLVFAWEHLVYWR
Sequence of GluN1/GluN2C receptors (Q00961 20-1237, other chains not shown): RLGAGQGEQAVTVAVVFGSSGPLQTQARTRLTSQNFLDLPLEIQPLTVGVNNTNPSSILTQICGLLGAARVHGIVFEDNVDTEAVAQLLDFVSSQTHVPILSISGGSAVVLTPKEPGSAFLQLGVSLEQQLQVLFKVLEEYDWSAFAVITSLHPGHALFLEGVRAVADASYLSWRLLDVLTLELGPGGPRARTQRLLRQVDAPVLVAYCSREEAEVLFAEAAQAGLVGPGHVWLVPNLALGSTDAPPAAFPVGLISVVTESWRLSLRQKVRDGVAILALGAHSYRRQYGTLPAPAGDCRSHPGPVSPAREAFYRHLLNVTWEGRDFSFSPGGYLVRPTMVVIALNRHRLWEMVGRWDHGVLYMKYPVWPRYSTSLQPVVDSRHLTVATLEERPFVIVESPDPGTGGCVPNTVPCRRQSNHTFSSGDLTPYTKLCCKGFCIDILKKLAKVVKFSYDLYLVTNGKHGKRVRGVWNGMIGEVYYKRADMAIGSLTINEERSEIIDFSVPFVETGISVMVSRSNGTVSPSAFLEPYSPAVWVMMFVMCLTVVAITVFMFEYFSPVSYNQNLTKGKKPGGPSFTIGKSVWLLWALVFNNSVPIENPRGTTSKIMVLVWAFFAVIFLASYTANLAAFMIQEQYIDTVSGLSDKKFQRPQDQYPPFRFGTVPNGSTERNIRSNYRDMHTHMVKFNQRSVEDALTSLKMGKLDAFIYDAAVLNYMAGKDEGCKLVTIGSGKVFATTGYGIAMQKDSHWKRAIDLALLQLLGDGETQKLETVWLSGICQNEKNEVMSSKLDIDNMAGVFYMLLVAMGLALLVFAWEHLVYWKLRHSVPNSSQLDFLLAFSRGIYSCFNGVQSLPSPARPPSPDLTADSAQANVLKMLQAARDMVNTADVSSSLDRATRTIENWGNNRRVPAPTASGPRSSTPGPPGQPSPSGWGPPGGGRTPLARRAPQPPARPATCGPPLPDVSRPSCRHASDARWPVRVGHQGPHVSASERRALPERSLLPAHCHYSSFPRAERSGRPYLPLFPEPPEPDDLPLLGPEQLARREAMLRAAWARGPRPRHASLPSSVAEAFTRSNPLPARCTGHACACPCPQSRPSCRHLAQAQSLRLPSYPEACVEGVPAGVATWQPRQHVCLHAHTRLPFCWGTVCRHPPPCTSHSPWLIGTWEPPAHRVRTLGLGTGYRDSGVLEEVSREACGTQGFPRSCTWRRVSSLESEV
Sequence of GluN1^ΔCTD/GluN2C receptors (Q00961 20-1237, stated change not applied, other chains not shown): as the sequence (Q00961 20-1237, other chains not shown) above

CC(C)CCCc1ccc2cc(C(=O)O)ccc2c1 [UBP684]
effect of EGTA injection on potentiation/modulation (GluN1/GluN2C receptors): no significant effect | % potentiation of agonist-evoked current [1]: 23 ± 4% | reduction of potentiation by GluN2D CTD deletion compared to wildtype [2]: approximately 50% | % potentiation of agonist-evoked current [3]: 74.4 ± 7.0% | % potentiation of agonist-evoked current [4]: 3 ± 2% | change of GluN1-GFP fluorescence lifetime (movement of the GluN1 CTD) [5]: significant increase | % potentiation of agonist-evoked current [6]: 44 ± 8% | effect of EGTA injection on potentiation/modulation (GluN1/GluN2D receptors): no significant effect | effect of PKC activation by PMA on PAM activity ([7]; 2 µM PMA for 10 minutes, 50 µM UBP684, 100 µM PS (Fig. 7G, H)): increased | % potentiation of agonist-evoked current ([7]; 50 µM compound, 10 µM L-glutamate/10 µM glycine (Fig. 1C)): 27 ± 5% | reduction of potentiation by GluN2A CTD deletion compared to wildtype ([7]; 50 µM compound, compared to wildtype): approximately 50% | effect of PKC activation by PMA on PAM activity (GluN1/GluN2B receptors; [11]): larger % potentiation | effect of PKA activation on % potentiation (GluN1/GluN2B receptors; [12]): unchanged | % potentiation of agonist response (GluN1/GluN2B receptors; 50 µM compound, H2O-injected control oocytes (Fig. 6B)): 45 ± 5% | % potentiation of agonist-evoked current (GluN1/GluN2B receptors; [13]): 33 ± 4% | % potentiation of agonist response (GluN1/GluN2B receptors; 50 µM compound, oocytes injected with 5 mM EGTA (Fig. 6B)): 28 ± 2% | % potentiation of agonist response (GluN1/GluN2B receptors; 50 µM compound, un-injected control oocytes (Fig. 6B)): 48 ± 4% | effect of PKC activation by PMA on PAM activity (GluN1/GluN2A receptors; [11]): larger % potentiation | effect of PKA activation on % potentiation (GluN1/GluN2A receptors; [12]): unchanged | % potentiation of agonist response (GluN1/GluN2A receptors; 50 µM compound, H2O-injected control oocytes (Fig. 6A)): 47 ± 13% | % potentiation of agonist-evoked current (GluN1/GluN2A receptors; [13]): 24 ± 5% | % potentiation of agonist response (GluN1/GluN2A receptors; 50 µM compound, oocytes injected with 5 mM EGTA (Fig. 6A)): 9 ± 3% | % potentiation of agonist response (GluN1/GluN2A receptors; 50 µM compound, un-injected control oocytes (Fig. 6A)): 54 ± 5% | % potentiation of agonist-evoked current [8]: 19 ± 7% | % inhibition of agonist-evoked current [9]: 20 ± 3% | % potentiation of agonist-evoked current [10]: 5 ± 3%
